The source of these data is ChEMBL document CHEMBL1125318, “4-substituted thiophene- and furan-2-sulfonamides as topical carbonic anhydrase inhibitors” (J Med Chem, 1992).

The nature of series [1]: Ionization constant (pKa). The class given is physicochemical. The essentials:
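The half-neutralization point was found by titration with 0.5 N NaOH and 0.5 N HCl in 30% EtOH–H2O using a glass electrode.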

The subject of series [2] is Oryctolagus cuniculus. Put plainly: Ability to penetrate the albino rabbit eye and to inhibit the target enzyme in an homogenate of the iris-ciliary body at 1 hr postdosing, ex vivo when dosed in 0.1% aqueousi (hydroxymethyl) cellulose. The series is classed as functional. The essentials:
(§1)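 Albino rabbits received one 50 μL drop of test suspension topically; 1 h after dosing the iris-ciliary body was homogenized and its carbonic anhydrase activity measured ex vivo. Screening used 0.5%, with lower concentrations for some compounds. Reference suspensions were given as 0.1% in 0.5% aqueous (hydroxyethyl)cellulose.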

Series [3] is described as follows: Partition coefficient (logD7.4). The series is classed as physicochemical. To be noted: octanol/water, pH 7.4. The essentials:
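Compound was equilibrated between 1-octanol and 0.1 ionic strength pH 7.4 phosphate buffer; each phase was quantified by UV spectrophotometry.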

In series [4] the test system is Oryctolagus cuniculus. Put plainly: Ability to penetrate the albino rabbit eye and to inhibit the target enzyme in an homogenate of the iris-ciliary body at 1 hr postdosing, ex vivo when dosed in 0.5% aqueousi (hydroxymethyl) cellulose. The series is classed as functional. The essentials: as §1
Series [5] relates to Oryctolagus cuniculus. The series is described as follows: Ability to penetrate the albino rabbit eye and to inhibit the target enzyme in an homogenate of the iris-ciliary body at 1 hr postdosing, ex vivo when dosed in 0.05% aqueousi (hydroxymethyl) cellulose. The series is classed as functional. The essentials:
as §1

Series [6] in a line: Solubility (pH 7.4, 25 degree C). The class given is physicochemical. To be noted: buffer, read-out: S.
The nature of series [7]: Aqueous solubility (25 degree C). The class given is physicochemical. To be noted: read-out: S.
In series [8] the target is Carbonic anhydrase 2 (Homo sapiens, UniProt P00918). Put plainly: Inhibition of human carbonic anhydrase II. To be noted: read-out: I50. The essentials: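 CA II was affinity-purified from human erythrocytes. CO2 hydration was assayed by pH stat in 0.02 M Tris chloride, pH 8.6, at 2 °C with CO2–air (5:95) bubbled at 150 mL/min. The 0.025 N NaOH volume needed to hold pH 8.3 over 3 min was recorded, with inhibitor added before enzyme. I50 was read from semilog plots of % inhibition versus log concentration.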

Series [9] in a line: Solubility measured in water. The series is classed as physicochemical. To be noted: read-out: S. The essentials: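 Solubility was measured in water at 25 °C.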
Series [10] in a line: Solubility measured pH 7.4 at 25 degree C. The series is classed as physicochemical. As to conditions: buffer, read-out: S.

A value given as a limit tells only on which side of the number the result lay.

For orientation: pKa means the negative logarithm of the acid dissociation constant. A high value points to a group that holds its proton tightly. A word on the Inhibition: it is the drop in the measured response relative to a control, in per cent. A low value points to a weak effect. Usually logD stands for lipophilicity at a set pH, counting ionised and neutral species. `CN1CCN(Cc2ccc(S(=O)(=O)c3csc(S(N)(=O)=O)c3)cc2)CC1.Cl`: the pKa in series [1] turned out to be 9.25. Also, the Inhibition in series [2] worked out at 90%; in series [4], 92%; in [5], 29%. Further, the logD in series [3] was 0.38. Further, the solubility in [6] was above 56000 µg/mL; in series [7] it was above 43000 µg/mL. Further, the IC50 in series [8] was 11 nM.
As to `CN1CCN(Cc2ccc(C(=O)c3csc(S(N)(=O)=O)c3)cc2)CC1.Cl`, the pKa in series [1] amounted to 9.32. In [3], this molecule had a logD of 0.362. The figures for the solubility in [9] and in series [10] were 5000 µg/mL and 2000 µg/mL, respectively. The molecule further gave an Inhibition in [4] of 90%. Also, the IC50 in series [8] came out at 4 nM.
